Laboratory results from ChEMBL document CHEMBL4359929, “Piperidine and piperazine inhibitors of fatty acid amide hydrolase targeting excitotoxic pathology” (Bioorg Med Chem, 2019).
pIC50: −log10 of the molar value. The source made the active and inactive calls. The calls are words filed in the database; no cut-off is given here.

Legend:
[1] = target: Cannabinoid receptor 1 (Rattus norvegicus) (UniProt P20272); assay: Displacement of [3H]CP55940 from CB1 receptor in rat brain by competition-equilibrium binding analysis
Target sequence in this assay (P20272 whole entry, looked up): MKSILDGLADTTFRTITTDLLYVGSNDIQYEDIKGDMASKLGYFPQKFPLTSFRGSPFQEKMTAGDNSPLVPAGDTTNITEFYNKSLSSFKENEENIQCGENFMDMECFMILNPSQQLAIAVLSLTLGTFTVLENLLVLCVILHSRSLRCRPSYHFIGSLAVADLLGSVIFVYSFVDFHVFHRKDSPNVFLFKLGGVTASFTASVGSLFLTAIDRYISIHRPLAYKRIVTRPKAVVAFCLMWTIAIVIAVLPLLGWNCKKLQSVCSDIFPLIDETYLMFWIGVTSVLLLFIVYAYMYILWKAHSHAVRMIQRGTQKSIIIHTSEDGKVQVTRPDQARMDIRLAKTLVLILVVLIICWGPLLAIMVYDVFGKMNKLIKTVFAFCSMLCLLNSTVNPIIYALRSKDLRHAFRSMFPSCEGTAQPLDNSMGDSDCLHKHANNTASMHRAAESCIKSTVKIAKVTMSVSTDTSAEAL

[2] = target: Cannabinoid receptor 1 (Rattus norvegicus) (UniProt P20272); assay: Displacement of [3H]CP55940 from CB1 receptor in rat brain by competition-equilibrium binding analysis; format: tissue-based
Outline: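 Rat brain membranes as CB1 source; competition-equilibrium binding against [3H]CP-55,940.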
Target sequence in this assay (P20272 whole entry): as the sequence (P20272 whole entry, looked up) above

[3] = target: Cannabinoid receptor 2 (Mus musculus) (UniProt P47936); assay: Displacement of [3H]CP55940 from mouse CB2 receptor expressed in HEK293 cells by competition-equilibrium binding analysis; format: cell-based
Sequence of Cannabinoid receptor 2 (Mus musculus) (P47936 whole entry): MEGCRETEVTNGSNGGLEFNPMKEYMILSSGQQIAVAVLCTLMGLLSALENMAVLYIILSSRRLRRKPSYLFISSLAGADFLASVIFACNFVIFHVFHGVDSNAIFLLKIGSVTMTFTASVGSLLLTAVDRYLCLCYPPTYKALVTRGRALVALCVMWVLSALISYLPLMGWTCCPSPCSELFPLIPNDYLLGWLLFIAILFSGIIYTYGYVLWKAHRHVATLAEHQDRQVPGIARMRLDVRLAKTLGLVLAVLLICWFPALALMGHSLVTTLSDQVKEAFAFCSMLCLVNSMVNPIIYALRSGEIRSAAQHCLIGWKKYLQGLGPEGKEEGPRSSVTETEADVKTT
Outline: (§1)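 HEK293 cell membranes expressing mouse or human CB2; competition-equilibrium binding against [3H]CP-55,940.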

[4] = target: T1, Fatty-acid amide hydrolase 1 (Homo sapiens, UniProt O00519); assay: Inhibition of human recombinant MBP-tagged FAAH expressed in Escherichia coli cells using AAMCA as substrate incubated for 15 mins followed by substrate addition and measured after every 20 mins for 4 hrs by fluorescence based assay
T1 sequence (O00519 whole entry): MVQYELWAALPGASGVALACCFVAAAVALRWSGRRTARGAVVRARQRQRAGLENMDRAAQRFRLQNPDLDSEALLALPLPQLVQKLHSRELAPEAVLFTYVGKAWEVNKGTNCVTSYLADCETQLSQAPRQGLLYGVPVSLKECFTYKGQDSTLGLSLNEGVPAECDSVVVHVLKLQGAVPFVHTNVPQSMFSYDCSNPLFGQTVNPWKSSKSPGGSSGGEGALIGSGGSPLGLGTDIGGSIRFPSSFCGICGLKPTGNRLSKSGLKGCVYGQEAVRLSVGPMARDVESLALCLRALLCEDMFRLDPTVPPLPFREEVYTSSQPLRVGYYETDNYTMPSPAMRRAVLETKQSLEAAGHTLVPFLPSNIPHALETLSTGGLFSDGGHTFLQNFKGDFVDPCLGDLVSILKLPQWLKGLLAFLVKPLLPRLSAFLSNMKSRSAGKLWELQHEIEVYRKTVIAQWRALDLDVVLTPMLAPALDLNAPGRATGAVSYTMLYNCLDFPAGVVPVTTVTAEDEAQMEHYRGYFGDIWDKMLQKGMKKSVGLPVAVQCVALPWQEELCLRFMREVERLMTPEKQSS
Outline: (§2)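 Fluorescent enzyme assay in throughput format. Human recombinant FAAH or purified rat FAAH used arachidonoyl 7-amino-4-methylcoumarin amide as substrate; human recombinant MGL was run by a similar fluorometric procedure.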

[5] = Selectivity ratio of IC50 for human full length ABHD6 expressed in Escherichia coli cells to IC50 for rat recombinant His/GST-tagged FAAH expressed in Escherichia coli cells by fluorescence based assay
Homo sapiens [6] = species: Homo sapiens; assay: Selectivity ratio of IC50 for human recombinant His-tagged MGL expressed in Escherichia coli BL21 DE3 cells to IC50 for human recombinant MBP-tagged FAAH expressed in Escherichia coli cells by fluorescence based assay
[7] = Selectivity ratio of IC50 for human recombinant His-tagged MGL expressed in Escherichia coli BL21 DE3 cells to IC50 for rat recombinant His/GST-tagged FAAH expressed in Escherichia coli cells by fluorescence based assay
Homo sapiens [8] = species: Homo sapiens; assay: Selectivity ratio of IC50 for human full length ABHD6 expressed in Escherichia coli cells to IC50 for human recombinant MBP-tagged FAAH expressed in Escherichia coli cells by fluorescence based assay
Monoglyceride lipase = target: T2, Monoglyceride lipase (Homo sapiens, UniProt Q99685); assay: Inhibition of human recombinant His-tagged MGL expressed in Escherichia coli BL21 DE3 cells using AHMMCE as substrate preincubated with enzyme for 15 mins followed by substrate addition and measured after every 15 mins for 3 hrs by fluorescence based assay
T2 sequence (Q99685 whole entry): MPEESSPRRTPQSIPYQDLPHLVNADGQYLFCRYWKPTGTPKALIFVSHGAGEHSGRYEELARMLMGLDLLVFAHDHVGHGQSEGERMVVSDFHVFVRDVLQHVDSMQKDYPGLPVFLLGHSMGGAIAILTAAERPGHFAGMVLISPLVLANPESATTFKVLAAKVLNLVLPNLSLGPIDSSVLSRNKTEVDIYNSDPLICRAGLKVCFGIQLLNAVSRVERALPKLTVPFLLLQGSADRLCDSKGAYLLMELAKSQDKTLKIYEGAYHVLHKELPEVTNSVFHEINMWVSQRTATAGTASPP
Outline: as §2

[9] = target: Cannabinoid receptor 2 (Homo sapiens) (UniProt P34972); assay: Displacement of [3H]CP55940 from human CB2 receptor expressed in HEK293 cells by competition-equilibrium binding analysis; format: cell-based
Sequence of Cannabinoid receptor 2 (Homo sapiens) (P34972 whole entry): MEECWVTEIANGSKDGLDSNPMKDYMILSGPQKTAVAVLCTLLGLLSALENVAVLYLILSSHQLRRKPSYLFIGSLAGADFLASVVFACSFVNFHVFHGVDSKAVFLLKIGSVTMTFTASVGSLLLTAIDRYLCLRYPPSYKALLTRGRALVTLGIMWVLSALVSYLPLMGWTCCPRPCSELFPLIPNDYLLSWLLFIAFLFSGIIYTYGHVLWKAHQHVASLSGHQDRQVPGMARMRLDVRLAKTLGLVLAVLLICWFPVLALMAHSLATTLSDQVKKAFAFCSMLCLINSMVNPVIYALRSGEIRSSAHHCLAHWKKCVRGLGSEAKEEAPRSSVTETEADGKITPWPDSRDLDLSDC
Outline: as §1

[10] = target: T3, Fatty-acid amide hydrolase 1 (Rattus norvegicus, UniProt P97612); assay: Inhibition of rat recombinant His/GST-tagged FAAH expressed in Escherichia coli cells using AAMCA as substrate incubated for 15 mins followed by substrate addition and measured after every 20 mins for 4 hrs by fluorescence based assay
T3 sequence (P97612 whole entry): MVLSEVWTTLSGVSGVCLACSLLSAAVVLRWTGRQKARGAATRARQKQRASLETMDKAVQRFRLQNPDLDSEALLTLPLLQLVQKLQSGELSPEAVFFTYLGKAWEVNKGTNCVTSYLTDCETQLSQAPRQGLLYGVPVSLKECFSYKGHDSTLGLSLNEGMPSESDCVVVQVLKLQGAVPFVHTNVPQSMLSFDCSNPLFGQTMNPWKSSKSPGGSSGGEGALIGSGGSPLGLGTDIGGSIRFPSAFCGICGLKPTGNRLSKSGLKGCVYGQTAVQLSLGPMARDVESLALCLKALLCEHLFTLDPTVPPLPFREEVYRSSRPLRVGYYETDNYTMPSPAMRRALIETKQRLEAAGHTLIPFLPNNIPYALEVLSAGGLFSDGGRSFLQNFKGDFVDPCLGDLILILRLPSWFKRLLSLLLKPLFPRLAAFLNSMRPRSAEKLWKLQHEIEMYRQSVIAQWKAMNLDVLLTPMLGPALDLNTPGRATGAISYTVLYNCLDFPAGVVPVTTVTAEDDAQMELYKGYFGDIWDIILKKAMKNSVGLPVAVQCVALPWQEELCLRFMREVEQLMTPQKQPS
Outline: as §2

[11] = Stability in human plasma assessed as half life; format: ADME, cell-free
Outline: (§3)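 Stability assessed as half-life in human, rat and mouse plasma and gastric fluid, and in human, rat and mouse liver microsomal preparations.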

[12] = Stability in rat plasma assessed as half life; format: ADME, cell-free
Outline: as §3

[13] = Stability in rat liver microsomes assessed as half life; format: ADME, Microsome
Outline: as §3

[14] = Stability in rat gastric fluid assessed as half life; format: ADME, tissue-based, Gastric juice
Outline: as §3

[15] = Stability in mouse liver microsomes assessed as half life; format: ADME, Microsome
Outline: as §3

[16] = Stability in human liver microsomes assessed as half life; format: ADME, Microsome
Outline: as §3

[17] = Stability in mouse plasma assessed as half life; format: ADME, cell-free
Outline: as §3

[18] = Stability in mouse gastric fluid assessed as half life; format: ADME, tissue-based, Gastric juice
Outline: as §3

[19] = Stability in human gastric fluid assessed as half life; format: ADME, tissue-based, Gastric juice
Outline: as §3

Structure (SMILES) | Activity [1] | Activity [2] | Activity [3] | pIC50 [4] | Ratio IC50 [5] | Ratio IC50 (Homo sapiens [6]) | Ratio IC50 [7] | Ratio IC50 (Homo sapiens [8]) | pIC50 (Monoglyceride lipase) | Activity [9] | pIC50 [10] | half-life [11] | half-life [12] | half-life [13] | half-life [14] | half-life [15] | half-life [16] | half-life [17] | half-life [18] | half-life [19]
Cc1noc(C2CCN(C(=O)Oc3cccc(N4CCS(=O)(=O)CC4)c3)CC2)n1 | inactive | inactive | inactive | 6.83 | > 1000 | > 1000 | > 1000 | > 1000 | < 6.00 | inactive | 6.92 |  |  |  |  |  |  |  |  | 
C[C@@H]1CN(c2ccccc2)CCN1C(=O)Oc1cccc(N2CCS(=O)(=O)CC2)c1 | inactive | inactive | inactive | 7.75 | > 1000 | > 1000 | > 1000 | > 1000 | < 6.00 | inactive | 8.24 | > 60 min | > 60 min | 15 to 25 min | > 60 min | 15 to 25 min | 15 to 25 min | > 60 min | > 60 min | > 60 min
O=C(Oc1cccc(N2CCCCC2)c1)N1CCC(c2ccc(F)cc2)CC1 | inactive | inactive | inactive | 7.40 | > 1000 | > 1000 | > 1000 | > 1000 | < 6.00 | inactive | 8.17 | > 60 min | > 60 min | 15 to 25 min | > 60 min | 15 to 25 min | 15 to 25 min | > 60 min | > 60 min | > 60 min
COc1ccc(N2CCN(C(=O)Oc3cccc(N4CCS(=O)(=O)CC4)c3)[C@H](C)C2)cc1 | inactive | inactive | inactive | 7.95 | > 1000 | > 1000 | > 1000 | > 1000 | < 6.00 | inactive | 8.13 | > 60 min | > 60 min | 15 to 25 min | > 60 min | 15 to 25 min | 15 to 25 min | > 60 min | > 60 min | > 60 min
O=C(Oc1cccc(N2CCS(=O)(=O)CC2)c1)N1C[C@H]2C[C@@H]1CN2c1ccc(F)cc1 | inactive | inactive | inactive | 7.69 | > 1000 | > 1000 | > 1000 | > 1000 | < 6.00 | inactive | 7.77 |  |  |  |  |  |  |  |  | 
O=C(Oc1cccc(N2CCS(=O)(=O)CC2)c1)N1CCC(O)(c2ccccc2)CC1 | inactive | inactive | inactive | 6.76 | > 1000 | > 1000 | > 1000 | > 1000 | < 6.00 | inactive | 7.11 |  |  |  |  |  |  |  |  | 
Cc1ccccc1C1CCN(C(=O)Oc2cccc(N3CCS(=O)(=O)CC3)c2)CC1 | inactive | inactive | inactive | 7.80 | > 1000 | > 1000 | > 1000 | > 1000 | < 6.00 | inactive | 7.99 |  |  |  |  |  |  |  |  | 
N#Cc1ccc(N2CCN(C(=O)Oc3cccc(N4CCS(=O)(=O)CC4)c3)CC2)cc1 | inactive | inactive | inactive | 7.05 | > 1000 | > 1000 | > 1000 | > 1000 | < 6.00 | inactive | 7.20 |  |  |  |  |  |  |  |  | 
O=C(Oc1cccc(N2CCS(=O)(=O)CC2)c1)N1CCN(c2ccccn2)CC1 | inactive | inactive | inactive |  | > 1000 | > 1000 | > 1000 | > 1000 | < 6.00 | inactive | 6.99 |  |  |  |  |  |  |  |  | 
O=C(Oc1cccc(N2CCS(=O)(=O)CC2)c1)N1CCN(c2ccc(F)cc2)CC1 | inactive | inactive | inactive | 7.69 | > 1000 | > 1000 | > 1000 | > 1000 | < 6.00 | inactive | 7.90 |  |  |  |  |  |  |  |  | 
CN(C)c1ccc(C2CCN(C(=O)Oc3cccc(N4CCOCC4)c3)CC2)cc1 | inactive | inactive | inactive | 7.51 | > 1000 | > 1000 | > 1000 | > 1000 | < 6.00 | inactive | 7.83 |  |  |  |  |  |  |  |  | 
O=C(Oc1cccc(N2CCS(=O)(=O)CC2)c1)N1CCC(c2ccncc2)CC1 | inactive | inactive | inactive | 6.88 | > 1000 | > 1000 | > 1000 | > 1000 | < 6.00 | inactive | 7.12 |  |  |  |  |  |  |  |  | 
C[C@H]1CN(c2ccc(F)cc2)CCN1C(=O)Oc1cccc(N2CCS(=O)(=O)CC2)c1 | inactive | inactive | inactive | 7.14 | > 1000 | > 1000 | > 1000 | > 1000 | < 6.00 | inactive | 7.39 |  |  |  |  |  |  |  |  | 
